Screening results: PubChem BioAssay, Sanford-Burnham Center for Chemical Genomics
A selection: hits, their analogues and other compounds. The true share with any hit is near 0.64%.
PMI act satM6P: increases human PMI activity with near-saturating mannose 6-phosphate | P34949 | coupled PMI enzyme assay, resazurin fluorescence, 20 min; stronger effect = higher value; 1 = untreated enzyme, 0 = substrate-free blank | activation factor at 20 µM | actives 0.34% (n = 190,000);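 active = activation factor of 2 or more at 20 µM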
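Material: human phosphomannose isomerase with PGI, G6PDH, diaphorase coupling enzymes. Quantity: 15 ng/mL PMI. Medium: HEPES pH 7.4 buffer with MgCl2 and Tween-20. Reagent: Near-saturating mannose-6-phosphate, 1.0 mM. Compound: 20 µM single dose. Times: enzyme reaction with compound 20 min at room temperature. Detection: resorufin fluorescence at Ex 544/Em 590 nm.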
TNAP inh noacc: TNAP (human) inhibition, acceptor-free conditions; P05186; purified TNAP, CDP-star luminescence, 30 min; inhibition, % at 20 µM; actives 0.26% (n = 200,000);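 active = tissue-nonspecific alkaline phosphatase inhibition above about 50% at 20 µM in the single-dose screen, limit read from the data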;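 note: 0% = DMSO negative control and 100% = EDTA positive control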
Target sequence (P05186 whole entry, looked up): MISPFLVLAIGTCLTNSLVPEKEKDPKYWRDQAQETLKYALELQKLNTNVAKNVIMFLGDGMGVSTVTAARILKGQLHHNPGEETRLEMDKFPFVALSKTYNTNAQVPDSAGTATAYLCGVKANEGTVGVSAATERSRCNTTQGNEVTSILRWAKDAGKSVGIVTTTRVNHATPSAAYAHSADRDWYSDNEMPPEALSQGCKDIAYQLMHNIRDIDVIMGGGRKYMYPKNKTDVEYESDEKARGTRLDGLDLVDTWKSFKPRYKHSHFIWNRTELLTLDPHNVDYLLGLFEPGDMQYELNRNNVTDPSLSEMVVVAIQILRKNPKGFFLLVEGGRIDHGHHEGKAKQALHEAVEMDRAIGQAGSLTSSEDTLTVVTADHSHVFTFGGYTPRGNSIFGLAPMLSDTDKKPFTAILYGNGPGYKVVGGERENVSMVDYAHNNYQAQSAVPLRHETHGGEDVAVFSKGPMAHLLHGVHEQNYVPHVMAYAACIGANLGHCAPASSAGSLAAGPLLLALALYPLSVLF
PMI activator: phosphomannose isomerase (human) activation; P34949; purified human PMI, coupled resazurin fluorescence, 20 min; stronger effect = higher value; 1 = vehicle control, 0 substrate-free wells; activation factor at 20 µM; actives 0.005% (n = 190,000); AID 1214;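 active = activation factor of 2 or more at 20 µM, relative to plate controls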
TNAP inh hi DEA: inhibitors of human TNAP at high phosphate acceptor concentration. P05186. purified TNAP, CDP-star luminescence, 1 M DEA. inhibition, % at 20 µM. actives 0.03% (n = 200,000);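 active = over 50% inhibition of tissue-nonspecific alkaline phosphatase at 20 µM in the single-dose screen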;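 note: plate controls were DMSO wells for no effect and EDTA-quenched wells as full inhibition for full effect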
TNAP act hiacc: increases human TNAP activity under high phosphate acceptor concentration. P05186. purified TNAP, CDP-star luminescence, 1 M DEA, 30 min; stronger effect = higher value; 0 = EDTA background, 1 = DMSO-only activity. activation factor at 20 µM. 200,000 tested, under 10 active. AID 1136;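 active = activation factor at least 2 at 20 µM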
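Dosing: 20 µM single point. System: human TNAP. Amount: TNAP 1/800 final. Incubation: 30 min, room temperature. Read-out: TNAP activation factor scaled between EDTA and DMSO control wells. Signal: luminescence from CDP-star hydrolysis. Medium: 1 M DEA, pH 9.8, Mg2+, Zn2+. Control set: EDTA negative control, DMSO positive control.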
Active calls of the source: *; · = no result shown.

SMILES | PMI act satM6P | TNAP inh noacc | PMI activator | TNAP inh hi DEA | TNAP act hiacc
CC1=NN(c2ccc(S(=O)(=O)O)cc2C)C(=O)C1 | 2.4* | -4 | 1.6 | 0 | 1
COC(=O)Cc1cc(=O)[nH]c(Nc2nc3ccccc3o2)n1 | 0.8 | 75* | 0.8 | -4 | 1
CCN(CC)c1ccc(/C=C2\C(=O)c3ccc(C(=O)O)cc3C2=O)cc1 | 0.7 | 57* | 0.8 | 39 | 0.6
Cn1c(=O)oc2cc(S(=O)(=O)NCc3ccccn3)ccc21 | 1.1 | -12 | 1.1 | -5 | 1
O=C(c1n[nH]c2ccccc12)N1CCCCC1 | 0.9 | 82* | 0.9 | 0 | 1
Clc1cccc(/C(Cc2nc3ccccc3[nH]2)=N\Nc2ccccc2)c1 | 2.5* | -17 | 1.7 | 3 | 1
COc1ccc(C2C=C(Nc3ccccc3)C(=O)N2c2ccccc2)cc1OC (stereo not drawn) | 1.8 | -14 | 1.4 | 1 | 1
O=C(NNc1cc(Br)c(O)c(Br)c1)c1ccccc1 | 2* | 34 | 1.6 | 3 | 1
CCc1ccc(-c2cc(C(=O)N/N=C/c3c[nH]c4ccccc34)[nH]n2)cc1 | 0.9 | 22 | 1 | 6 | 0.9
CCN(CC)c1ccc(N=Nc2nn(C)c(C)c2[N+](=O)[O-])cc1 | 0.9 | 37 | 0.9 | 56* | 0.4
CC(C)(C)c1nc2ccccc2c2nnc(SCC(=O)Nc3nccs3)n12 | 1 | 4 | 0.9 | -2 | 1
COc1cc(-c2nc(S(=O)(=O)c3ccc(C)cc3)c(N(C)C)o2)cc(OC)c1OC | 2* | -8 | 1.5 | 1 | 1
COc1ccc2c(c1)c(C(=O)N/N=C/c1ccc(O)c(O)c1)c(C)n2C | 0.9 | 56* | 0.6 | 1 | 1
Cc1cc(Cl)c2ccccc2n1 | 1 | -7 | 1.1 | -6 | 1.1
N#Cc1c(NC(=S)NC(=O)c2ccccc2)sc2c1CCN(CCc1ccccc1)C2 | 2.2* | 10 | 1.6 | 12 | 0.9
CCCc1nn(C(=O)c2ccccc2)c2c1C(=O)CC(C)(C)C2 | 1 | 52* | 0.9 | -1 | 1
CCOc1ccc(C2CC(c3c(O)c4ccccc4oc3=O)=NN2c2ccccc2)cc1OC (stereo not drawn) | 2.6* | -23 | 1.6 | 4 | 1
Cc1nc(SCC(=O)NC2CCCC2)[nH]c(=O)c1Cc1ccccc1 | 1.1 | -22 | 1 | -1 | 1
CC(C)N1CCC(N2CCN(Cc3cccc4nonc34)CC2CCO)CC1 (stereo not drawn) | · | -5 | · | 0 | 1
CSc1cccc(NC(=O)CSc2nnc(C)s2)c1 | 1 | -5 | 1 | 1 | 1
O=C(O)c1nn2c(C(F)(F)F)cc(-c3cccs3)nc2c1Cl | 1 | -16 | 0.9 | -1 | 1
COc1cccc(-n2c(Cn3nc(C(F)(F)F)cc3C)n[nH]c2=S)c1 | 1.1 | 4 | 1.1 | 3 | 1
CCn1ccc2cc(OC)ccc2c1=S | 2* | -1 | 1.4 | 1 | 1
COc1ccc(/C=N/Nc2ccc(C(=O)O)cc2)cc1Br | 2.5* | -10 | 1.8 | -3 | 1
CCOc1ccc(-c2cc(C(=O)NN)[nH]n2)cc1 | 1 | 67* | 0.9 | 2 | 1
SMILES | PMI act satM6P | TNAP inh noacc | PMI activator | TNAP inh hi DEA | TNAP act hiacc
Cc1cc(C(=O)CSc2nnnn2-c2ccc(O)cc2)c(C)n1C | 0.9 | 5 | 1 | 0 | 1
O=C(NNc1cccc(Cl)n1)c1cccnc1Cl | 1 | -41 | 1.1 | 0 | 1
COc1cc(/C=N\NC(=O)c2ccc(=O)[nH]n2)cc(OC)c1OC | 1 | -15 | 1 | -1 | 1
CC1C(=O)NN=C1C(=O)N/N=C\c1ccc(O)cc1O (stereo not drawn) | 1.2 | 72* | 1 | 11 | 0.9
COc1ccc(-n2nnnc2SCC(=O)c2ccc(O)c(O)c2)cc1 | 0.7 | 76* | 0.7 | 18 | 0.8
COC(=O)c1cc(-c2ccc(Br)cc2)on1 | 0.9 | -15 | 1 | -7 | 1.1
Cc1cc(=S)cc(C)n1CCO | 2.4* | 0 | 1.6 | 1 | 1
COc1cccc(-c2cc(C(=O)Nc3ccn(Cc4ccc(C)cc4)n3)no2)c1 | 1 | -5 | 0.9 | -5 | 1.1
COc1cc(C(=O)Nc2cc(-c3ccccc3)[nH]n2)cc(OC)c1OC | 1.1 | 63* | 1 | -6 | 1.1
NC(=S)N/N=C/c1coc2c(ccc3ccccc32)c1=O | 0.9 | -25 | 1 | 6 | 0.9
O=C(O)c1cc(-c2cccc([N+](=O)[O-])c2)n[nH]1 | 1 | 41 | 1.1 | -3 | 1
O=C(CN1CCN(Cc2ccccc2)CC1)c1ccc(Br)cc1 | 2.4* | -1 | 1.5 | -2 | 1
O=C(COC(=O)c1c2c(nc3ccccc13)/C(=C/c1ccco1)CC2)NC1CCCC1 | 1.6 | 11 | 1.4 | 14 | 0.9
O=[N+]([O-])c1ccc(-c2cnc(NO)nc2)cc1 | 0.9 | 4 | 0.8 | 0 | 1
COC(=O)C(NNc1ccccc1)(NC(=O)c1ccccc1F)C(F)(F)F (stereo not drawn) | 2.3* | -12 | 1.5 | -4 | 1
Cc1nn(C(=O)c2ccccc2)c2c1C(=O)CC(C)(C)C2 | 1 | 56* | 1 | 1 | 1
CCN(CC(=O)Nc1sc2c(c1C#N)CCC(C)C2)CC(=O)NC1CCS(=O)(=O)C1 (stereo not drawn) | 1.1 | -10 | 1.1 | -6 | 1.1
CN(C)CCn1c(NC(=O)c2ccc(Cl)cc2)nc2ccccc21 | 1.1 | 3 | 1.1 | -11 | 1.1
Cc1ccccc1NS(=O)(=O)c1ccc2[nH]c(=O)[nH]c2c1 | 0.9 | 7 | 0.9 | -4 | 1
O=C(O)C1Nc2c(O)cc(Cl)c([N+](=O)[O-])c2C2C=CCC12 (stereo not drawn) | 2.2* | 65* | 1.7 | 31 | 0.7
Cc1csc2ncc(C(=O)Nc3ccon3)c(=O)n12 | 1 | -4 | 1 | 0 | 1
O=C(O)C1CC=CCC1C(=O)NNc1ccccc1 (stereo not drawn) | 2.7* | -12 | 1.9 | -5 | 1.1
CC/C(=N\Nc1ccc([N+](=O)[O-])cc1)c1ccccc1 | 1.1 | 9 | 1.2 | 13 | 0.9
CCOC(=O)C1CCN(Cc2c(O)c3ccccc3oc2=O)CC1 | 0.8 | -12 | 0.9 | -3 | 1
COc1cc(OC)cc(-c2cc(NC(C)=O)n[nH]2)c1 | 0.9 | 1 | 0.8 | -4 | 1
O=C1Nc2cc(S(=O)(=O)N3CCCC3)ccc2N2CCCC12 (stereo not drawn) | 2* | -24 | 1.3 | -5 | 1.1
c1csc(-c2nn3c(Cn4nnc5ccccc54)nnc3s2)c1 | 0.9 | 62* | 0.9 | -4 | 1
COc1ccc2cnn(-c3ccc(C)cc3)c(=O)c2c1OC | 1 | -10 | 1 | -8 | 1.1
NC(=O)CSc1nnc(NC(=O)c2cccc(S(=O)(=O)N3CCCCC3)c2)s1 | 1.1 | 2 | 1.3 | -2 | 1
